Assay results as given in ChEMBL document CHEMBL4411261, “Down-Regulation of the Androgen Receptor by G-Quadruplex Ligands Sensitizes Castration-Resistant Prostate Cancer Cells to Enzalutamide” (J Med Chem, 2018).
Active and inactive are the calls of the source. The calls are words filed in the database; no cut-off is given here.

Assays:
Quadruplex DNA [1] = assay: Stabilization of AR G-quadruplex oligonucleotide in human DU145 cells assessed as down-regulation of MAX mRNA expression at IC50 after 48 hrs by RT-PCR analysis; format: cell-based
Outline: (§1)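 Transcripts quantified by TaqMan real-time PCR with RNaseP as normalizer; relative quantity versus untreated cells by the 2−ΔΔCt method. Panel genes measured with a 92-gene cancer-mechanism TaqMan array.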

PC-3 [2] = assay: Effect on c-MYC mRNA expression in human PC3 cells at IC50 after 48 hrs by RT-PCR analysis; format: functional, cell-based; outline: as §1
Quadruplex DNA [3] = assay: Stabilization of AR G-quadruplex oligonucleotide in human LNCAP cells assessed as reduction in AR mRNA expression at IC50 after 48 hrs by RT-PCR analysis; format: cell-based
Outline: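 Cells grown in RPMI-1640 with 10% fetal calf serum, 37 °C, 5% CO2, treated at an equitoxic concentration. Transcripts quantified by TaqMan real-time RT-PCR, normalized to RNaseP, expressed as relative quantity versus untreated cells (calibrator) by the 2−ΔΔCt method.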

PC-3 [4] = assay: Synergistic cytotoxicity against human PC3 cells assessed as ED75 for Enzalutamide at 0.001 to 0.1 uM after 72 hrs by MTS assay

Compound: CN(C)CCCn1c(=O)c2ccc3c(=O)n(CCCN(C)C)c(=O)c4c5[nH]c6ccccc6[nH]c5c(c1=O)c2c34.Cl.Cl
- Activity (Quadruplex DNA [1]): Active
- Activity (PC-3 [2]): inactive
- Activity (Quadruplex DNA [3]): Active
- ED75 (PC-3 [4]): 21.1 µM
